Assay results reported in ChEMBL document CHEMBL1156201, “2-MeS-beta,gamma-CCl2-ATP is a potent agent for reducing intraocular pressure” (J Med Chem, 2010).
Active and inactive are the calls of the source. The calls are words filed in the database; no cut-off is given here.

Key:
[1] = Chemical stability assessed as half life of hydrolysis at pH 1.4; type: physicochemical; details: buffer
How it was run: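 Analogue (1.5 mg) in 0.2 M HCl/KCl buffer (0.8 mL), adjusted to pH 1.4, held at 37 °C for 1–31 days. Sampled at 1–24 h intervals and analysed by reverse-phase HPLC. Half-life derived from peak integration over time.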

Oryctolagus cuniculus [2] = species on record: Oryctolagus cuniculus; assay: Antihypertensive activity in New Zealand rabbit assessed as reduction in intraocular pressure at 100 uM after 8 hrs relative to control; type: functional, Eye; set-up: scale not given: the % may be the effect or the level left
How it was run: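 Male New Zealand white rabbits (2.5 ± 0.5 kg). 100 μM, 10 μL applied unilaterally to the cornea; contralateral eye got the same volume of saline (0.9% NaCl). IOP read by rebound tonometer without anesthetic, twice before dosing, then followed up to 8 h. Blinded design. Mean ± SEM of 8–10 independent experiments.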

Oryctolagus cuniculus [3] = species on record: Oryctolagus cuniculus; assay: Antihypertensive activity in New Zealand rabbit assessed as reduction in intraocular pressure at 1 nM to 100 uM after 8 hrs relative to control; type: functional, Eye
How it was run: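 Male New Zealand white rabbits (2.5 ± 0.5 kg). 10 μL of 1 nM–100 μM solution instilled unilaterally on the cornea; contralateral eye got saline (0.9% NaCl, vehicle). IOP read by rebound tonometer without anesthetic, twice before dosing. Maximal response at each dose was plotted against concentration and fitted for pD2; EC50 taken as antilog of −pD2. One dose per animal per day, washout ≥2 days. Experimenter blinded.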

[4] = Association constant pKa of the compound; type: physicochemical
P2Y purinoceptor 1 = P2Y purinoceptor 1 (Meleagris gallopavo, UniProt P49652); assay: Agonist activity at turkey P2Y1 receptor expressed in human […] receptor assessed as induction of intracellular calcium mobilization; type: functional, cell-based
[5] = Chemical stability assessed as enzymatic stability at 100 uM after 20 mins in presence of human NTPDase1; type: physicochemical
How it was run: (§1)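 Crude extracts of COS-7 cells transiently transfected with the NTPDase. Extract preincubated 3 min at 37 °C in Tris-Ringer buffer, pH 7.4. Substrate added at 100 μM final; reaction stopped at 20 min with malachite green. Released Pi read at 630 nm. Activity of untransfected-cell extract subtracted.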

[6] = Chemical stability assessed as enzymatic stability at 100 uM after 20 mins in presence of human NTPDase2; type: physicochemical; how it was run: as §1
[7] = Chemical stability assessed as enzymatic stability at 100 uM after 20 mins in presence of human NTPDase3; type: physicochemical; how it was run: as §1
[8] = Chemical stability assessed as enzymatic stability at 100 uM after 20 mins in presence of human NPP1; type: physicochemical
How it was run: (§2)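 Human NPP1 or NPP3 extract was preincubated 3 min at 37 °C in 1 mM CaCl2, 140 mM NaCl, 5 mM KCl, 50 mM Tris pH 8.5. Nucleotide was added at 100 μM final. After 20 min the reaction was quenched into ice-cold 1 M perchloric acid and neutralised with KOH. Degradation was read by reverse-phase HPLC (TBA/EDTA/phosphate, pH 7.0).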

[9] = Chemical stability assessed as enzymatic stability at 100 uM after 20 mins in presence of human NPP3; type: physicochemical; how it was run: as §2
[10] = Chemical stability assessed as enzymatic stability at 100 uM after 20 mins in presence of human NTPDase8; type: physicochemical; how it was run: as §1
Serum = assay: Half life in human serum; type: ADME, cell-free
How it was run: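 Serum came from healthy volunteers' blood, held 12 h at 4 °C, centrifuged and stored at −80 °C. Nucleotide (4.5 μL of 40 mM stock) was incubated with 180 μL serum plus 540 μL RPMI-1640 at 37 °C for up to 24 h, sampled at 0.5–12 h intervals. Samples were heat-stopped at 80 °C, cleaned up by extraction and anion-exchange, then analysed by HPLC. Hydrolysis rate came from peak-area change over time.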

Sequence of P2Y purinoceptor 1 (P49652 whole entry): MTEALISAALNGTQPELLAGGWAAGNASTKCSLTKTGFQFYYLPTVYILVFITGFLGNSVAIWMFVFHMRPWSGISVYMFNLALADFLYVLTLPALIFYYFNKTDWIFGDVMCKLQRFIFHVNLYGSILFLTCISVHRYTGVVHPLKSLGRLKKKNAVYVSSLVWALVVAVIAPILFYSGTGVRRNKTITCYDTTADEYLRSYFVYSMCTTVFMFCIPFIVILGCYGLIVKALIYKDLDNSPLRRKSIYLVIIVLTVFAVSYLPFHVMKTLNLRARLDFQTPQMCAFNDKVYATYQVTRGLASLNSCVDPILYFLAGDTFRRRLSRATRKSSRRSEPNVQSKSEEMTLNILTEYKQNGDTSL

Compound	pKa [4]	EC50 (P2Y purinoceptor 1; read-out: EC50) [µM]	Activity [5] [%]	Activity [6] [%]	Activity [8] [%]	Activity [9] [%]	Activity [10] [%]	Activity (Oryctolagus cuniculus [2]; Eye)	also measured
CSc1nc(N)c2ncn([C@@H]3O[C@H](COP(=O)(O)OP(=O)(O)CP(=O)(O)O)[C@@H](O)[C@H]3O)c2n1									t1/2 [1]: 65 h; Activity (Oryctolagus cuniculus [2]): 32%; pD2 (Oryctolagus cuniculus [3]): 4.5
BP(=O)(OC[C@H]1O[C@@H](n2cnc3c(N)nc(SC)nc32)[C@H](O)[C@@H]1O)OP(=O)(O)C(Cl)(Cl)P(=O)(O)O (stereo in doubt; 12A) [listing 1 of 2 here]	7	0.57	0.7	1.5	0.7	5			Activity [7]: 0.3%
BP(=O)(OC[C@H]1O[C@@H](n2cnc3c(N)nc(SC)nc32)[C@H](O)[C@@H]1O)OP(=O)(O)C(Cl)(Cl)P(=O)(O)O (stereo in doubt; 12B) [listing 1 of 2 here]		1.2			4		1.8		
BP(=O)(OC[C@H]1O[C@@H](n2cnc3c(N)nc(SC)nc32)[C@H](O)[C@@H]1O)OP(=O)(O)CP(=O)(O)O (stereo not given in full)	8.4								half-life [1]: 14.5 h
Nc1ncnc2c1ncn2[C@@H]1O[C@H](COP(=O)(O)OP(=O)(O)OP(=O)(O)O)[C@@H](O)[C@H]1O [ADENOSINE TRIPHOSPHATE]									t1/2 (Serum): 4.9 h
BP(=O)(OC[C@H]1O[C@@H](n2cnc3c(N)ncnc32)[C@H](O)[C@@H]1O)OP(=O)(O)C(Cl)(Cl)P(=O)(O)O (stereo in doubt; 11A) [listing 1 of 2 here]								inactive	
CSc1nc(N)c2ncn([C@@H]3O[C@H](COP(=O)(O)OP(=O)(O)C(F)(F)P(=O)(O)O)[C@@H](O)[C@H]3O)c2n1	7	0.76	2.6	1.1	6.2	0.5	5.2	inactive	t1/2 (Serum): 12.4 h; Activity [7]: 2.6%
BP(=O)(OC[C@H]1O[C@@H](n2cnc3c(N)ncnc32)[C@H](O)[C@@H]1O)OP(=O)(O)C(Cl)(Cl)P(=O)(O)O (stereo in doubt; 11A) [listing 2 of 2 here]	7		5.5	1.3	5.3		4.4		EC50 (P2Y purinoceptor 1): Not Active; Activity [7]: 2.6%
CSc1nc(N)c2ncn([C@@H]3O[C@H](COP(=O)(O)C(F)(F)P(=O)(O)O)[C@@H](O)[C@H]3O)c2n1	7	0.98	1.3	2.4	3.9		0.1	Active	pD2 (Oryctolagus cuniculus [3]): 5.1
CSc1nc(N)c2ncn([C@@H]3O[C@H](COP(=O)(O)C(Cl)(Cl)P(=O)(O)O)[C@@H](O)[C@H]3O)c2n1	7	3.1		1.7	3.3	1.8		Active	pD2 (Oryctolagus cuniculus [3]): 4.5
BP(=O)(OC[C@H]1O[C@@H](n2cnc3c(N)nc(SC)nc32)[C@H](O)[C@@H]1O)OP(=O)(O)C(F)(F)P(=O)(O)O (stereo in doubt; 10A)	7		1	1.8	4	10	1.7		EC50 (P2Y purinoceptor 1): Not Active; Activity [7]: 4.4%
BP(=O)(OC[C@H]1O[C@@H](n2cnc3c(N)ncnc32)[C@H](O)[C@@H]1O)OP(=O)(O)CP(=O)(O)O (stereo not given in full)	8.4								half-life [1]: 19 h
CSc1nc(N)c2ncn([C@@H]3O[C@H](COP(=O)(O)OP(=O)(O)C(Cl)(Cl)P(=O)(O)O)[C@@H](O)[C@H]3O)c2n1	7	9.54	0.5	0.5	5.8	1.9			Activity (Oryctolagus cuniculus [2]): 32%
BP(=O)(OC[C@H]1O[C@@H](n2cnc3c(N)ncnc32)[C@H](O)[C@@H]1O)OP(=O)(O)C(Cl)(Cl)P(=O)(O)O (stereo in doubt; 11B) [listing 1 of 2 here]								Active	
BP(=O)(OC[C@H]1O[C@@H](n2cnc3c(N)nc(SC)nc32)[C@H](O)[C@@H]1O)OP(=O)(O)C(Cl)(Cl)P(=O)(O)O (stereo in doubt; 12A) [listing 2 of 2 here]								Active	
BP(=O)(OC[C@H]1O[C@@H](n2cnc3c(N)nc(SC)nc32)[C@H](O)[C@@H]1O)OP(=O)(O)C(F)(F)P(=O)(O)O (stereo in doubt; 10B)		2.13	0.4	0.9	3.4	3.2			
BP(=O)(OC[C@H]1O[C@@H](n2cnc3c(N)ncnc32)[C@H](O)[C@@H]1O)OP(=O)(O)C(Cl)(Cl)P(=O)(O)O (stereo in doubt; 11B) [listing 2 of 2 here]			3.2	1.4	3.3		4		EC50 (P2Y purinoceptor 1): Not Active; Activity [7]: 3.1%
BP(=O)(OC[C@H]1O[C@@H](n2cnc3c(N)nc(SC)nc32)[C@H](O)[C@@H]1O)OP(=O)(O)C(Cl)(Cl)P(=O)(O)O (stereo in doubt; 12B) [listing 2 of 2 here]								Active	
